A short description of assay [1]: Selectivity index was determined in CEM-SS cells. In kind it is functional. In short, it runs like this: (§1)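 CEM-SS T4 lymphocytes infected with wild-type HIV-1. Protection from virus-induced cell death is scored against an AZT-treated positive control run under identical conditions. […] SI = IC50/EC50.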
Assay [2] relates to CEM-SS. The assay is described as follows: (§2) Concentration which results in 50% survival of uninfected untreated control CEM-SS cells (cytotoxicity of the compound). In kind it is cell-based. Conditions: Homo sapiens.
For assay [3], the target named is Human immunodeficiency virus type 1 protease (Human immunodeficiency virus 1) (UniProt Q72874). The assay is described as follows: Inhibition of HIV-1 Mutant HIV-1 RT enzymes containing the single amino acid substitution K103N; NA means Not active. In short, it runs like this:
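Template poly(rA)oligo(dT) 10:1 (0.3 µM 3′-OH ends) with 10 µM [3H]-dTTP, 37 °C. TCA-precipitable radioactivity counted. Ki from Lineweaver-Burk and Dixon plots, inhibitor 0.2-5 Ki, triplicate.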

Assay [4] deals with CEM-SS. In words: Concentration which produces a 50% survival of HIV-1 infected cells relative to uninfected control CEM-SS cells (in vitro anti-HIV activity). Conditions: Homo sapiens. In kind it is functional, cell-based. An outline of the steps:
as §1

The next assay has as its system NIH3T3. The assay is described as follows: Cytotoxicity on 3T3 fibroblasts (3T3F) murine cell line (O.D.=0.131+/-0.014). The class given is functional. Conditions: Mus musculus, read-out: TC50 (the source's name).
A short description of assay [5]: Selectivity index was determined in C8166 cells. In kind it is functional. An outline of the steps: (§3)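 C8166 CD4+ T-cell line (HTLV-I genome, only tat expressed) acutely infected with lymphocytotropic HIV-1 IIIB. […] Read-out is HIV-p24 antigen in supernatants. AZT positive control was run at the same time. SI = IC50/EC50.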
Assay [6] relates to Human immunodeficiency virus 1. In words: Inhibition of HIV-1-p24 antigen production in monocyte-macrophages (cytotoxicity of the compound). In kind it is organism-based. In short, it runs like this:
(§4)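 Macrophages from adherent PBMC (10^6/mL, RPMI-1640 with 20% heat-inactivated FCS), 10^5 per well, >95% pure, infected with monocytotropic HTLV-III Ba-L. Antiviral activity read 14 days after infection. […] SI = IC50/EC50. AZT control run in parallel.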

Assay [7] has as its target T1, Human immunodeficiency virus type 1 reverse transcriptase (Human immunodeficiency virus 1, UniProt Q72547). The assay is described as follows: Inhibition of HIV-1 Mutant HIV-1 RT enzymes containing the single amino acid substitution […].
The nature of assay [8]: Selectivity index between IC50 of HIV-1-p24 and EC50 of HIV-1-p24 (IC50/EC50). In kind it is functional. An outline of the steps: as §4
Assay [9] has as its system C8166. The assay is described as follows: Synergistic antiviral activity of AZT (DDI) with the compound, against HIV-IIIB in C8166 cells. The class given is functional, cell-based. The settings on record: Homo sapiens. In short, it runs like this:
(§5)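 C8166 cells infected with HIV-IIIB and treated with compound combined with AZT (or DDI). Combination index calculated by the Chou-Talalay multiple drug effect analysis under both mutually exclusive and mutually nonexclusive assumptions.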

Assay [10] is described as follows: Cytotoxicity on normal human lymphocytes(HL) (O.D.=0.114+/-0.01). The class given is functional. The settings on record: read-out: TC50 (the source's name).
In assay [11] the test system is CEM-SS. Described as §2. The class given is functional, cell-based. Conditions: Homo sapiens, read-out: IC50 (the source's name).
For another assay, the system named is Daudi. The assay is described as follows: Cytotoxicity on Daudi Human(DH) cell line (O.D.=0.129+/-0.018). The class given is functional. The settings on record: read-out: TC50 (the source's name).
The target in assay [12] is Human immunodeficiency virus type 1 reverse transcriptase (Human immunodeficiency virus 1, UniProt Q72547, Y188L). In words: Inhibition of HIV-1 Mutant HIV-1 RT enzymes containing the single amino acid substitution Y188L.
Assay [13] deals with C8166. The assay is described as follows: (§6) Concentration which results in 50% survival of uninfected untreated control C8166 cells (cytotoxicity of the compound). The class given is functional, cell-based. The settings on record: Homo sapiens. An outline of the steps: (§7)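 Toxicity in uninfected C8166 cells by MTT reduction to formazan, read spectrophotometrically.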
Assay [14] has as its target T1, Human immunodeficiency virus type 1 reverse transcriptase. The assay is described as follows: Inhibition of HIV-1 wild-type RT.
Assay [15] concerns the target Human immunodeficiency virus type 1 reverse transcriptase (Human immunodeficiency virus 1, UniProt Q72547, K103N). In words: Inhibition of HIV-1 Mutant HIV-1 RT enzymes containing the single amino acid substitution K103N.
The next assay is filed under the species Mus musculus. In words: Cytotoxicity on NSO murine cell line (O.D.=0.125+/-0.015). In kind it is functional. Conditions: read-out: TC50 (the source's name).
Assay [16] concerns C8166. The assay is described as follows: Antiviral activity alone against HIV-IIIB in C8166 cells. In kind it is functional, cell-based. The settings on record: Homo sapiens. An outline of the steps:
as §3

Assay [17] addresses Human immunodeficiency virus type 1 reverse transcriptase (Human immunodeficiency virus 1, UniProt Q72547, Y181I). The assay is described as follows: Inhibition of HIV-1 Mutant HIV-1 RT enzymes containing the single amino acid substitution Y181I.
Assay [18] relates to Human immunodeficiency virus 1. In words: Concentration which produces a 50% survival of HIV-1 infected cells relative to uninfected control C8166 cells. The class given is functional, organism-based. Conditions: Human immunodeficiency virus 1, C8166.
The subject of assay [19] is Human immunodeficiency virus 1. In words: Inhibition of HIV-1-p24 antigen production in monocyte-macrophages (in vitro anti-HIV-1 activity). In kind it is functional, organism-based. An outline of the steps:
as §4

The target of assay [20] is Human immunodeficiency virus type 1 reverse transcriptase (Human immunodeficiency virus 1, UniProt Q72547, V106A). The assay is described as follows: Inhibition of HIV-1 Mutant HIV-1 RT enzymes containing the single amino acid substitution V106A.
Assay [21] has as its system C8166. In words: Synergistic antiviral activity with AZT (DDI), against HIV-IIIB in C8166 cells. The class given is functional, cell-based. The settings on record: Homo sapiens. In short, it runs like this: as §5
Assay [22] concerns C8166. Described as §6. In kind it is cell-based. Conditions: Homo sapiens. In short, it runs like this: as §7

Calls of active or inactive are those of the source. No cut-off for these calls is given here. A value given as a limit tells only on which side of the number the result lay.

One may read the IC50 as the concentration that inhibits the measured activity by half. A high value points to a need for much substance. The EC50 is the midpoint of the concentration-response curve. `O=c1c2cccn2c2c(F)cc(F)cc2n1CC/N=C(\S)Nc1ccc(Br)cn1` yielded an SI in assay [1] greater than 23. Moreover, the IC50 with CEM-SS [2] is greater than 2 µM. Moreover, in assay [3], the NA result was “inactive”. This compound also displayed an EC50 with CEM-SS [4] of 0.085 µM.
Usually Ki stands for a dissociation constant, usually derived from enzyme kinetics or from competition with a known ligand. Higher therefore signals weaker binding. Consider `O=c1c2cccn2c2cccc(F)c2n1CC/N=C(\S)Nc1ccc(Br)cn1`, for which the CC50 was 1000 µM with NIH3T3; 960 µM in [10]; greater than 0.02 µM in the assay with CEM-SS [11]; 1000 µM with Daudi; 1000 µM in the assay filed under Mus musculus. Also, the SI in [5] was 7990; in [8], 8800; in assay [1], greater than 43. Further, the IC50 in assay [6] was 17 µM; with C8166 [13] it was 200 µM. Moreover, the Ki is 0.17 µM in [7]; 0.2 µM in assay [12]; 0.009 µM in [14]; 0.16 µM in assay [15]; 0.2 µM in [17]; 0.015 µM in [20]. For the same compound, the concentration giving a half-maximal response (EC50) with C8166 [9] amounted to 0.003 µM; in the assay with C8166 [16] it was 0.025 µM; in [18], 0.025 µM; in assay [19] it was 0.002 µM; in the assay with CEM-SS [4], 0.00047 µM; in the assay on C8166 [21], 0.002 µM.
As for `O=c1n(CCNC(=S)Nc2ccc(Br)cn2)c2ccccc2c2ccnn12`, the inhibition constant Ki is 0.1 µM in assay [7]; 0.4 µM in assay [12]; 0.015 µM in assay [14]; 0.021 µM in assay [15]; 0.52 µM in assay [17]; 0.33 µM in [20].
In assay [14], `O=C(NNc1nc2ccccc2n2cccc12)c1ccccn1` registered a Ki of 4 µM.
Turning to `Cc1cn([C@H]2C[C@H](N=[N+]=[N-])[C@@H](CO)O2)c(=O)[nH]c1=O` [ZIDOVUDINE], the SI is reported as greater than 250 in assay [5] and 526 in [1]. Further, the values for the IC50 in the assay with C8166 [22] and in the assay with CEM-SS [2] were greater than 100 µM and greater than 1 µM, respectively. Also, the EC50 in assay [18] was found to be 0.4 µM.
In the case of `O=c1c2nccn2c2ccccc2n1CCNC(=S)Nc1ccc(Br)cn1`, the CC50 in the assay with NIH3T3 was 690 µM; in assay [10], 670 µM; in the assay on CEM-SS [11] it was greater than 2 µM; in the assay on Daudi, 680 µM; in the assay filed under Mus musculus it was 680 µM. In addition, the SI is recorded as 275 in [5] and greater than 150 in [1]. Besides, the Ki in [7] is 1 µM; in [12], 5 µM; in assay [14], 0.25 µM; in assay [15], 0.24 µM; in assay [17] it was 1.4 µM; in [20], 0.35 µM. Also, the EC50 is 0.066 µM in the assay on C8166 [9]; 0.588 µM in the assay on C8166 [16]; 0.32 µM in assay [18]; 0.013 µM with CEM-SS [4]; 0.46 µM in the assay with C8166 [21]. Moreover, the IC50 in the assay with C8166 [13] came out at 88 µM.
